NR2E3 ag-1: inhibitors of NR2E3-RetCOR corepressor binding, primary screen, NR2E3 agonist project, biochemical, TR-FRET, GST-NR2E3, biotin-RetCOR | 1536-well | inhibition of corepressor binding, % at 4.78 µM | 0.12% of 320,000 active | AID 2300, 2010;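 active = percent inhibition above the cutoff of mean plus 3 SD of all tested compounds, set per screening campaign, cut at about 20% in these data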;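 also: 0% = DMSO wells and 100% = biotin wells as full block of FRET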
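Material: NR2E3–RetCOR corepressor complex / Incubation: Compound–protein incubation for 5 h at 4 °C / Dosing: compound at 4.8 µM, single dose / Detection: time-resolved FRET / Benchmarks: high control biotin, low control 0.6% DMSO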
EP2 modulator: EP2 receptor modulators, cAMP readout, primary screen, cell-based, HTRF cAMP, PGE2 stimulation; Prostaglandin E2 receptor EP2 subtype (Homo sapiens), P43116; induction, % at 25 µM; EP2-expressing cells, cAMP HTRF FRET, PGE2 co-stimulation; 0.83% of 260,000 active;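 active = compounds whose cAMP rise, as percent of the full-agonist control response, exceeds 60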;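 also: rat C6 glioma line stably carrying human EP2 under a CMV promoter; the protocol text gives 20 µM as final concentration; 100% = response of wells given 1 µM PGE2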
Furin inh: human furin inhibitors, primary screen, biochemical, fluorescence intensity; P09958; purified furin, fluorogenic substrate cleavage; inhibition, % at 20 µM or 30 µM; 0.061% of 220,000 active; AID 463115, 2010; in the data active = inhibition above about 25%
NR2E3 ag-2: NR2E3 agonists in two-hybrid cells, primary screen, cell-based, luminescence, CHO-S, Gal4-NCOR/VP16-NR2E3 | luciferase | inhibition of corepressor binding, % at 3.98 µM | 0.35% of 360,000 active | AID 602229, 2012;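 active = inhibition above the mean of all tested compounds plus 3 SD, cut at about 70% in these data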;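 also: 0% = DMSO with NR2E3 transfected cells and 100% = cells lacking NR2E3 construct; higher means lower luciferase signal from less NR2E3 corepressor binding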
EP2 antag: human EP2 receptor antagonists, primary screen, TR-FRET cAMP, C6 glioma cells. Prostaglandin E2 receptor EP2 subtype (Homo sapiens), P43116. C6 glioma cells expressing human EP2; cells stimulated with saturating PGE2. inhibition, % at 25 µM. 0.52% of 260,000 active. AID 1422, 2008;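 active = percent inhibition above 40 after rounding to a whole number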;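 also: rat C6 glioma host cells with rolipram phosphodiesterase inhibitor present; the protocol text gives 20 µM as final concentration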
GASC-1 inh: inhibitors of GASC-1 histone demethylase, primary screen, biochemical, fluorescence, DELFIA europium | Lysine-specific demethylase 4C (Homo sapiens), Q9H3R0 | GST-JMJD2C(1-420) H3K9me3 demethylation | inhibition, % at 2.35 µM | 0.069% of 330,000 active | AID 2099, 2009;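 active = more than half of a compound's replicate wells show inhibition beyond 50%, single wells judged on their own value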;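 also: signal counts dimethyl H3K9 product captured on neutravidin plate; 0% = median of DMSO wells and 100% = 0.3 times that DMSO median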
Target sequence (Q9H3R0 1-420 limits assumed): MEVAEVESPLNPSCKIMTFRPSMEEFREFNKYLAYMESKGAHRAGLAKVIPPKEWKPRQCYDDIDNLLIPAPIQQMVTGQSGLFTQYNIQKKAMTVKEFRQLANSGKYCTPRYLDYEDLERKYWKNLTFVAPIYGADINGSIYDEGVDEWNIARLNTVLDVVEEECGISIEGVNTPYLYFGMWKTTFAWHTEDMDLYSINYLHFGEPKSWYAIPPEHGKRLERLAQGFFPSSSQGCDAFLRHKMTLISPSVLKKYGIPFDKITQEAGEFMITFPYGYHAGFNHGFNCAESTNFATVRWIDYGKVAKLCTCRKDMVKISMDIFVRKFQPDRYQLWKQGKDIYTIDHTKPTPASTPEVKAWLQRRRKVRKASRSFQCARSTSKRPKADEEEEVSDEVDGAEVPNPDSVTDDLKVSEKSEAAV
Starred values were filed as active, the others as inactive; ? = inconclusive; · = no result given; ! = not active in a repeat. This is a sample that favours compounds with a hit; in the whole collection about 1.3% have one here.

SMILES | NR2E3 ag-1 | EP2 modulator | Furin inh | NR2E3 ag-2 | EP2 antag | GASC-1 inh
O=C(NC1CCCCC1)C1CC(=O)N(c2ccc(Cl)cc2)C1 (stereo unspecified) | -1 | 5 | -12 | -10 | 5 | 6
S=C(NCc1cccnc1)Nc1cccc2ccccc12 | 4 | -12 | -12 | -4 | 9 | -2
Cc1ccc(C)c2nc(SCC(=O)Nc3nccs3)c(C#N)cc12 | · | 70* | · | · | 26 | ·
O=C(O)CC1c2ccccc2-c2ncccc21 (stereo unspecified) | · | 7 | · | · | 9 | ·
COc1ccc(Cl)c(Cn2c(NCc3ccco3)nc3c2c(=O)n(C)c(=O)n3C)c1 | 1 | 17 | -18 | 72* | 23 | -1
Nc1c(Cl)ncnc1NCc1cccnc1 | 1 | · | · | -7 | · | 55*
Cc1ccc2cc(CN(Cc3cccnc3)S(=O)(=O)c3ccc(Cl)cc3)c(=O)[nH]c2c1C | · | -27 | · | · | 12 | ·
CC(C)N1CC=C2C(C1)C(c1ccc(Cl)cc1)C(C#N)=C(N)C2(C#N)C#N (stereo unspecified) | · | 79* | · | · | 10 | ·
CCSc1nc2c(c(=O)n1Cc1ccccc1)SC(C)C2 (stereo unspecified) | -2 | 62* | -1 | 4 | 9 | -2
O=C(CN1C(=O)/C(=C\c2ccccc2Cl)Oc2ccccc21)NCc1cccnc1 | -17 | 17 | -55 | 4 | 8 | -28
Cc1cc(C)nc(NS(=O)(=O)c2ccc(NC(=O)CSc3nc(-c4ccccc4)c(C#N)c(=O)[nH]3)cc2)n1 | 8 | 62* | -5 | -2 | 24 | 2
O=c1oc2ccccc2cc1-c1nc(-c2cccs2)cs1 | 3 | 61* | -10 | -67 | 8 | 31
CC(C)c1nnc2n1N=C(c1ccc(Cl)cc1)CS2 | · | · | · | 10 | · | -3
COC(=O)CSc1ccc(-c2nc3ccc(C)cc3[nH]2)cn1 | 1 | -22 | -7 | -45 | 59* | 3
O=S(=O)(Nc1nc(-c2sccc2Cl)cs1)c1cc(Cl)ccc1Cl | 7 | -2 | -19 | 99* | 1 | -1
COc1cc(OC)cc(C(=O)Nc2nc3ccc(F)cc3s2)c1 | · | -5 | · | · | 6 | ·
CS(=O)(=O)Nc1ccc(Nc2c3ccccc3nc3ccccc23)cc1 | · | -18 | · | · | 64* | ·
CCc1ccc2[nH]c(=O)c(CN(CC3CCCO3)C(=S)Nc3ccc(F)cc3)cc2c1 (stereo unspecified) | · | 8 | · | · | 7 | ·
O[N+]1=CC=CCC1=S.On1ccccc1=S.[Zn] | · | -38 | · | · | 118* | ·
CCc1nnc(NS(=O)(=O)c2ccc(NC(=S)NC(=O)c3ccc(Br)cc3)cc2)s1 | 2 | -79 | -11 | -6 | 59* | 10
Cc1nc2ccc(S(=O)(=O)Nc3ccc(-c4nc5cccnc5s4)cc3)cc2s1 | 8 | -20 | -17 | -8 | 8 | 3
CN1CCN(c2ccc(Cl)cc2NC(=O)c2ccc(S(=O)(=O)N(C)C)cc2)CC1 | 4 | -35 | -12 | 12 | 25 | -49
Cc1ccc(-c2cc(C(=O)NCc3cccnc3)no2)cc1 | 2 | 2 | 25* | -34 | 2 | 2
Cc1cccnc1C1(O)CCN(C(=O)c2ccc3nsnc3c2)CC1 | · | -56 | · | · | · | ·
CC(O)CN(Cc1ccc(-n2cnc3ccccc32)cc1)Cc1ccc2c(c1)OCO2 (stereo unspecified) | · | -99 | · | · | 4 | ·
SMILES | NR2E3 ag-1 | EP2 modulator | Furin inh | NR2E3 ag-2 | EP2 antag | GASC-1 inh
COc1ccc(C2=CC(=O)N(Nc3ccccc3)C2=O)cc1 | -1 | -82 | 7 | -9 | 18 | 3
O=c1c(O)cccc2cc(O)c(O)c(O)c12 | 16 | -3 | -4 | 9 | 7 | 87*
CCc1cc2cc3c(cc2nc1SCC(=O)Nc1ccc(OC)c(OC)c1)OCO3 | · | 74* | · | · | 10 | ·
Cc1ccc(NC(=S)Nc2cccc(-c3n[nH]c(=S)o3)c2)cc1 | 10 | -24 | -8 | -34 | 42* | -19
CN1CCN(c2ccccc2NC(=O)c2ccc(F)cc2)CC1 | 5 | -17 | -21 | -21 | 1 | 3
COc1cccc(/C=N/NC(=S)NC2CC3CCC2C3)c1OC (stereo unspecified) | 3 | -29 | -14 | -19 | 12 | -11
Cc1ccc(C)c(Cn2nnc3c(=O)[nH]c(C4CCN(C(=O)C(C)C)CC4)nc32)c1 | · | -22 | · | · | 12 | ·
Cc1sc2ncn3c(SCC(=O)Nc4ccccc4-c4ccccc4)nnc3c2c1C | · | 67* | · | · | 17 | ·
O=[N+]([O-])c1cc(-c2cnc3ccccc3n2)ccc1Oc1ccc(F)cc1 | 3 | -45 | -1 | 4 | 2 | 62*
Cc1cc(C(C)(C)C)oc1C(=O)NCCCNC(=O)c1oc(C(C)(C)C)cc1C | -1 | 61*! | -8 | 10 | 7 | -21
COc1ccc(F)cc1C(=O)CSc1nnc(-c2ccco2)o1 | · | -24 | · | · | 15 | ·
CC1CCCN(C(=O)CSc2nc3ccccc3n2CC(=O)NC2CCCC2)C1 (stereo unspecified) | · | -20 | · | · | 5 | ·
COc1cccc(OCC(O)CN2CCC(CN3C(=O)c4cccc5cccc(c45)C3=O)CC2)c1 (stereo unspecified) | 6 | -67 | -34 | -36 | 12 | -10
Cc1ccc(S(=O)(=O)N2CCC(C(=O)O)(c3ccccc3)CC2)cc1 | · | 19 | · | · | 43* | ·
O=C(Sc1ccccn1)c1ccco1 | · | -16 | · | · | 12 | ·
OC[C@H]1O[C@@H](n2cnc3c(Nc4ccccc4)ncnc32)[C@H](O)[C@@H]1O | 5 | 11 | -14 | -14 | 15 | ?
CC(=O)c1sc(-c2ccccc2)cc1NS(=O)(=O)c1ccc(C)cc1 | -17 | -9 | -13 | -13 | 74* | -3
Cc1ccc(C)c(-n2nnnc2SCC(=O)Nc2ccc3c(c2)OCO3)c1 | · | -60 | · | · | 9 | ·

Assay outcomes deposited in PubChem BioAssay by several laboratories.
